Data published in ChEMBL document CHEMBL1811802, “Synthesis and significant cytostatic activity of 7-hetaryl-7-deazaadenosines” (J Med Chem, 2011).

Key:
C6 = test: Cytotoxicity against rat C6 cells after 3 days by MTT assay; type: functional, cell-based; conditions: C6, 72 h
MAT-Ly-Lu = test: Cytotoxicity against rat MAT-LyLu cells after 3 days by MTT assay; type: functional, cell-based; conditions: 72 h
K562 [1] = test: Cytotoxicity against human K562 cells after 3 days by MTT assay; type: functional, cell-based; conditions: K562, 72 h
SK-MEL-2 = test: Cytotoxicity against human SK-MEL-2 cells after 3 days by MTT assay; type: functional, cell-based; conditions: SK-MEL-2, 72 h
DU-145 = test: Cytostatic activity against human DU145 cells after 5 days by SRB assay; type: functional; conditions: DU-145, 120 h
Summary of the method: (§1)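 Cells seeded per line density, overnight at 37 °C; day-zero plate TCA-fixed. 5-fold serial dilutions added, 5-day incubation; TCA fixation, 0.057% SRB in 1% acetic acid 30 min, dye dissolved in 10 mM Tris pH 10.5, A500. Growth relative to day-zero and untreated; GIC50 from sigmoidal dose–response fit; mean of two independent experiments.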

BV-173 = test: Cytotoxicity against human BV173 cells after 3 days by MTT assay; type: functional, cell-based; conditions: BV-173, 72 h
[2] = Cytostatic activity against human Hs578 cells after 5 days by SRB assay; type: functional; conditions: Hs578, 120 h; summary of the method: as §1
[3] = Cytotoxicity against human NCI-H146 cells after 3 days by MTT assay; type: functional, cell-based; conditions: NCI-H146, 72 h
PC-3 [4] = test: Cytotoxicity against human PC3 cells after 3 days by MTT assay; type: functional, cell-based; conditions: PC-3, 72 h
HL-60 = test: Cytotoxicity against human HL60 cells after 3 days by XTT assay; type: functional, cell-based; conditions: HL-60, 72 h
Summary of the method: (§2)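 Suspension-grown cell lines, 3-day compound incubation; viability read by XTT metabolic assay; IC50 averaged from four independent experiments.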

EL4 = test: Cytotoxicity against mouse EL4 cells after 3 days by MTT assay; type: functional, cell-based; conditions: EL4, 72 h
[5] = Cytotoxicity against human HeLaS3 cells after 3 days by XTT assay; type: functional, cell-based; conditions: HeLa S3, 72 h; summary of the method: as §2
BJ = test: Cytotoxicity against human BJ cells after 3 days by MTT assay; type: cell-based; conditions: 72 h
[6] = Cytotoxicity against human U87MG cells after 3 days by MTT assay; type: functional, cell-based, U-87MG ATCC; conditions: U-87 MG, 72 h
HPAC = test: Cytotoxicity against human HPAC cells after 3 days by MTT assay; type: functional, cell-based; conditions: 72 h
[7] = Cytotoxicity against human MES-SA cells after 3 days by MTT assay; type: functional, cell-based; conditions: 72 h
HCT-116 [8] = test: Cytotoxicity against human HCT116 cells after 3 days by MTT assay; type: functional, cell-based; conditions: HCT-116, 72 h
K562 [9] = test: Cytotoxicity against human paclitaxel resistant K562 cells after 3 days by MTT assay; type: functional, cell-based; conditions: K562, 72 h
LNCaP = test: Cytotoxicity against human LNCAP cells after 3 days by MTT assay; type: functional, cell-based; conditions: 72 h
PC-3 [10] = test: Cytostatic activity against human PC3 cells after 5 days by SRB assay; type: functional; conditions: PC-3, 120 h; summary of the method: as §1
HT-29 = test: Cytotoxicity against human HT-29 cells after 3 days by MTT assay; type: functional, cell-based; conditions: HT-29, 72 h
MCF7 = test: Cytotoxicity against human MCF7 cells after 3 days by MTT assay; type: functional, cell-based; conditions: MCF7, 72 h
BT-549 [11] = test: Cytotoxicity against human BT549 cells after 3 days by MTT assay; type: functional, cell-based; conditions: BT-549, 72 h
[12] = Cytotoxicity against mouse P388D1 cells after 3 days by MTT assay; type: functional, cell-based; conditions: P388D1, 72 h
CT26 = test: Cytotoxicity against mouse CT26 cells after 3 days by MTT assay; type: functional, cell-based; conditions: CT26, 72 h
A549 = test: Cytostatic activity against human A549 cells after 5 days by SRB assay; type: functional; conditions: A549, 120 h; summary of the method: as §1
SK-N-AS = test: Cytotoxicity against human SK-N-AS cells after 3 days by MTT assay; type: functional, cell-based; conditions: 72 h
CCRF-CEM = test: Cytotoxicity against human CCRF-CEM cells after 3 days by XTT assay; type: functional, cell-based; conditions: 72 h; summary of the method: as §2
[13] = Cytotoxicity against human CEM-DNR-bulk cells after 3 days by MTT assay; type: functional, cell-based; conditions: 72 h
NCI-H23 = test: Cytostatic activity against human NCI-H23 cells after 5 days by SRB assay; type: functional; conditions: NCI-H23, 120 h; summary of the method: as §1
HCT-116 [14] = test: Cytostatic activity against human HCT116 cells after 5 days by SRB assay; type: functional; conditions: HCT-116, 120 h; summary of the method: as §1
HeLa = test: Cytotoxicity against human HeLa cells after 3 days by MTT assay; type: functional, cell-based; conditions: 72 h
L1210 = test: Cytotoxicity against mouse L1210 cells after 3 days by MTT assay; type: functional, cell-based; conditions: L1210, 72 h
SK-OV-3 = test: Cytotoxicity against human SKOV3 cells after 3 days by MTT assay; type: functional, cell-based; conditions: SK-OV-3, 72 h
Adenosine kinase = Adenosine kinase (Homo sapiens, UniProt P55263); test: Inhibition of human ADK using [3H]-adenosine by scintillation counting
MT4 = test: Cytostatic activity against human MT4 cells after 5 days by SRB assay; type: functional; conditions: MT4, 120 h
BT-549 [15] = test: Cytostatic activity against human BT549 cells after 5 days by SRB assay; type: functional; conditions: BT-549, 120 h; summary of the method: as §1
MDA-MB-231 = test: Cytotoxicity against human MDA-MB-231 cells after 3 days by MTT assay; type: functional, cell-based; conditions: MDA-MB-231, 72 h
HCT-15 = test: Cytostatic activity against human HCT15 cells after 5 days by SRB assay; type: functional; conditions: HCT-15, 120 h; summary of the method: as §1
[16] = Inhibition of RNA polymerase 2 in human HeLaScribe nuclear extracts after 1 hr; conditions: read-out: IC50
Summary of the method: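 HeLaScribe nuclear extract transcription with CMV(+) template DNA, 3 mM MgCl2, 400 μM CTP/GTP/UTP, 25 μM [33P]ATP. Inhibitor preincubated 5 min at 30 °C, then 1 h at 30 °C. Products run on 6% urea–polyacrylamide gel; full-length transcript quantified; IC50 is 50% product decrease.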

Sequence of Adenosine kinase (P55263 whole entry): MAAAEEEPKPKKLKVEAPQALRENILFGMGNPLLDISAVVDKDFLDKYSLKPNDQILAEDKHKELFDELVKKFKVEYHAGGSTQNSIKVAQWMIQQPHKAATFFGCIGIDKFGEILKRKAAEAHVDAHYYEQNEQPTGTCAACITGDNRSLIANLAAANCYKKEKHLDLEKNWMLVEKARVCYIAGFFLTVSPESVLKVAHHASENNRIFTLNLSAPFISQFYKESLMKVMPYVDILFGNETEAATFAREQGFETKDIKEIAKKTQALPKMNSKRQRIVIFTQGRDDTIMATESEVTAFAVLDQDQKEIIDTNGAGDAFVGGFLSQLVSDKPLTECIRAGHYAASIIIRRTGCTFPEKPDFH

Row | Compound | IC50 (C6) [µM] | IC50 (K562 [1]) [µM] | IC50 (SK-MEL-2) [µM] | IC50 (BV-173) [nM] | GI50 [2] [nM] | IC50 [3] [µM] | IC50 (PC-3 [4]) [µM] | IC50 (EL4) [µM] | IC50 (BJ) [µM] | IC50 [6] [µM] | IC50 (HPAC) [nM] | IC50 [7] [nM] | IC50 (HCT-116 [8]) [µM] | IC50 (K562 [9]) [nM] | IC50 (LNCaP) [µM] | GI50 (PC-3 [10]) [nM] | IC50 (HT-29) [nM] | IC50 (MCF7) [µM] | IC50 (BT-549 [11]) [nM] | IC50 [12] [nM] | other results
1 | Nc1ncnc2c1c(-c1ccoc1)cn2[C@@H]1O[C@H](CO)[C@@H](O)[C@H]1O | > 10 | 0.2 | > 10 | 68 | 21 | > 10 | > 10 | > 10 | > 10 | > 10 | 133 | 1330 | 0.425 | 147 | 0.112 | 418 | 394 | 9.74 | 452 | 139 | IC50 (MAT-Ly-Lu): 1860 nM; GI50 (DU-145): 330 nM; IC50 (HL-60): 9.06 µM; IC50 [5]: 20 nM; IC50 (CT26): 1670 nM; GI50 (A549): 34 nM; IC50 (SK-N-AS): > 10 µM; IC50 (CCRF-CEM): 70 nM; IC50 [13]: 364 nM; GI50 (NCI-H23): 198 nM; GI50 (HCT-116 [14]): 15 nM; IC50 (HeLa): 350 nM; IC50 (L1210): 445 nM; IC50 (SK-OV-3): > 10 µM; IC50 (Adenosine kinase): > 5000 nM; GI50 (MT4): 170 nM; GI50 (BT-549 [15]): 28 nM; IC50 (MDA-MB-231): 0.126 µM
2 | Nc1nc(Cl)nc2c1ncn2[C@@H]1O[C@H](CO)[C@@H](O)[C@@H]1F [CLOFARABINE] | – | – | – | – | 1240 | – | – | – | – | – | – | – | – | – | – | 63 | – | – | – | – | GI50 (DU-145): 125 nM; GI50 (A549): 86 nM; GI50 (HCT-15): 180 nM; GI50 (NCI-H23): 40 nM; GI50 (HCT-116 [14]): 106 nM; GI50 (MT4): 51 nM; GI50 (BT-549 [15]): 65 nM
3 | Nc1nc(Cl)nc2c1ncn2[C@H]1C[C@H](O)[C@@H](CO)O1 [CLADRIBINE] | 9.07 | 7.69 | > 10 | 0.8 | – | > 10 | 8.28 | 0.848 | > 10 | > 10 | 9320 | 165 | 9.43 | 170 | > 10 | – | 9440 | 2.35 | 123 | 285 | IC50 (CT26): 131 nM; IC50 (SK-N-AS): > 10 µM; IC50 [13]: 352 nM; IC50 (HeLa): > 10000 nM; IC50 (L1210): 393 nM; IC50 (SK-OV-3): > 10 µM; IC50 (MDA-MB-231): > 10 µM
4 | Nc1ncnc2c1c(-c1cn[nH]c1)cn2[C@@H]1O[C@H](CO)[C@@H](O)[C@H]1O | 0.538 | 9.83 | > 10 | 9780 | 12 | > 10 | > 10 | > 10 | > 10 | > 10 | 141 | 7740 | > 10 | 92 | 9.55 | 14 | 136 | > 10 | 108 | 93 | IC50 (MAT-Ly-Lu): > 10000 nM; IC50 (HL-60): > 25 µM; IC50 [5]: 220 nM; IC50 (CT26): 396 nM; GI50 (A549): 192 nM; IC50 (SK-N-AS): > 10 µM; IC50 (CCRF-CEM): 560 nM; IC50 [13]: 104 nM; GI50 (NCI-H23): 144 nM; GI50 (HCT-116 [14]): 970 nM; IC50 (HeLa): 185 nM; IC50 (L1210): 258 nM; IC50 (SK-OV-3): > 10 µM; IC50 (Adenosine kinase): 50 nM; GI50 (MT4): 110 nM; GI50 (BT-549 [15]): 50 nM; IC50 (MDA-MB-231): > 10 µM
5 | Nc1ncnc2c1ccn2[C@@H]1O[C@H](COP(=O)(O)OP(=O)(O)OP(=O)(O)O)[C@@H](O)[C@H]1O [TUBERCIDIN TRIPHOSPHATE] | – | – | – | – | – | – | – | – | – | – | – | – | – | – | – | – | – | – | – | – | IC50 [16]: 93 µM
6 | Nc1ncnc2c1c(-c1ccsc1)cn2[C@@H]1O[C@H](COP(=O)(O)OP(=O)(O)OP(=O)(O)O)[C@@H](O)[C@H]1O | – | – | – | – | – | – | – | – | – | – | – | – | – | – | – | – | – | – | – | – | IC50 [16]: 91 µM
